The text below walks through data of ChEMBL document CHEMBL1833819, “Dihydroquinazolines as a novel class of Trypanosoma brucei trypanothione reductase inhibitors: discovery, synthesis, and characterization of their binding mode by protein crystallography” (J Med Chem, 2011).

The target of assay [1] is T1, Trypanothione reductase (Trypanosoma brucei brucei, UniProt P39051). The assay can be described thus: Inhibition of recombinant trypanothione reductase from Trypanosoma brucei brucei S427 by DTNB-coupled spectrophotometric assay. The method, boiled down: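 Recombinant T. brucei brucei S427 TryR tested in a nonenzymatically coupled spectrophotometric assay, where DTNB reduction to TNB is followed as A412 increase. IC50 is the mean of independent duplicates (at least two replicates).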

Assay [2] deals with T1, Trypanothione reductase. The experiment in a line: Mixed type inhibition of recombinant trypanothione reductase from Trypanosoma brucei brucei S427 by Lineweaver burk method.
In assay [3] the test system is Trypanosoma brucei brucei. The assay can be described thus: Antitrypanosomal activity against blood stream form Trypanosoma brucei brucei by resazurin fluorescence-based viability assay. It counts as functional, organism-based. Put shortly: (§1)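 Bloodstream-form T. b. brucei parasites and MRC5 cells were assayed in resazurin fluorescence-based viability tests. […] Pentamidine served as the positive control in all T. brucei plates.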
(In general: Resazurin is reduced to fluorescent resorufin, in cell work by metabolically active cells.)

For a further assay, the system named is MRC5. The experiment in a line: Cytotoxicity against human MRC5 cells by resazurin fluorescence-based viability assay. It counts as cell-based. The method, boiled down: as §1
Assay [4] deals with T1, Trypanothione reductase. The assay can be described thus: Competitive inhibition of recombinant trypanothione reductase from Trypanosoma brucei brucei S427 by Lineweaver burk method.
Assay [5] deals with Trypanothione reductase (Trypanosoma cruzi, UniProt P28593). The experiment in a line: Inhibition of trypanothione reductase from Trypanosoma cruzi by DTNB-coupled spectrophotometric assay.
Assay [6] has as its target T2, Glutathione reductase, mitochondrial (Homo sapiens, UniProt P00390).
T2 sequence (P00390 whole entry): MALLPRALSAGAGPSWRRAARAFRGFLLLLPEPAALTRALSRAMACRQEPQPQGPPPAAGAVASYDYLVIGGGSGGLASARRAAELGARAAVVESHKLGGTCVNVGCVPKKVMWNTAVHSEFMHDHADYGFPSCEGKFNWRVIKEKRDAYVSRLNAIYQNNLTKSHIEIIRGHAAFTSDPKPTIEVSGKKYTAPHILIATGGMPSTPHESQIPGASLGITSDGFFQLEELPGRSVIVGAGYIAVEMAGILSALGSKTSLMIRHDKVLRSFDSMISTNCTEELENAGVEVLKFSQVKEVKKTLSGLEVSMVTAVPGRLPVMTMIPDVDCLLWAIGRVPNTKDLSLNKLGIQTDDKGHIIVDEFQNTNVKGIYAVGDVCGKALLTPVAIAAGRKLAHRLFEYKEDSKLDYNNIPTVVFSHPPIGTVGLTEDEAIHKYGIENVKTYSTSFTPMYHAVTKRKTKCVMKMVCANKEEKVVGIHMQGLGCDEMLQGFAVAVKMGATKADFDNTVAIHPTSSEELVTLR
The experiment in a line: Inhibition of human glutathione reductase.

T1 sequence (P39051 whole entry): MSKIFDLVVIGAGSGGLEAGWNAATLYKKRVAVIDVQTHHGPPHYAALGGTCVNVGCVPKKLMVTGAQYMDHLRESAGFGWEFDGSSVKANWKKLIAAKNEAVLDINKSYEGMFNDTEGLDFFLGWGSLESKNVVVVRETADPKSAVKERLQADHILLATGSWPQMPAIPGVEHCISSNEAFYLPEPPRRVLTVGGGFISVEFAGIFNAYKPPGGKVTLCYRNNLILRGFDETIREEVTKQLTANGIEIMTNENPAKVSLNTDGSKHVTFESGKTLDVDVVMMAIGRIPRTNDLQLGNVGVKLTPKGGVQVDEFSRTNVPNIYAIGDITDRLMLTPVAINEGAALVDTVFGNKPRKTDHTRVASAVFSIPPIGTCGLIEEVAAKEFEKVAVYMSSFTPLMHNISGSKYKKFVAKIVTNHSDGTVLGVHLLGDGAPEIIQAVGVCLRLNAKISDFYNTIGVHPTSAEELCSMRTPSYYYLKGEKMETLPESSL
Trypanothione reductase (Trypanosoma cruzi, UniProt P28593), sequence (P28593 whole entry): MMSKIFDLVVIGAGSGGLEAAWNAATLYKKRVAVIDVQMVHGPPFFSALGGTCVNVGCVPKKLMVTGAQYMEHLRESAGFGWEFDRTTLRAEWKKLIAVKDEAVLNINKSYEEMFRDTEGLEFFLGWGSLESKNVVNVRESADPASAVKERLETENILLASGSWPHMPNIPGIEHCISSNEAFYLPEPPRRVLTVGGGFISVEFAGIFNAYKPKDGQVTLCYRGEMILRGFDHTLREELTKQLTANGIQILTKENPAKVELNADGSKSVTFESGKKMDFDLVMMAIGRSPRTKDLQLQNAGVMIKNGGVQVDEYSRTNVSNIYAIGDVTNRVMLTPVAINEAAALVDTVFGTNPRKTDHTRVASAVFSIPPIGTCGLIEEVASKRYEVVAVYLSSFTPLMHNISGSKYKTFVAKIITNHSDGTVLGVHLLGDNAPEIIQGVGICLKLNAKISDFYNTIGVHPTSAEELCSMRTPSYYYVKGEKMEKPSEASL

What is called IC50 is the concentration needed to halve the response being measured. As a reminder, the Ki is the dissociation constant of the complex between target and ligand, obtained from inhibition or displacement. What is called EC50 is the concentration needed to bring the measured effect to its halfway point. A low value points to greater potency. With `CC1=Nc2ccc(Cl)cc2C(c2ccccc2)N1CCN1CCN(C(=O)CN(C)C)CC1` (racemic), the IC50 at Trypanothione reductase [1] was 370 nM. The Ki on Trypanothione reductase [2] is 1780 nM; on Trypanothione reductase [4], 270 nM. Also, the concentration giving a half-maximal response (EC50) is 5600 nM in assay [3] and 6000 nM with MRC5.

As for `CC1=Nc2ccc(Cl)cc2C(c2ccccc2)N1CCNC(=O)c1ccco1` (racemic), the half-inhibitory concentration (IC50) on Trypanothione reductase [1] worked out at 860 nM. For the same molecule, the Ki at Trypanothione reductase [2] came to 2270 nM; at Trypanothione reductase [4] it was 440 nM. Also, the 50% effective concentration (EC50) was 19000 nM in assay [3] and 22000 nM in the assay on MRC5.

Regarding `COC(=O)CN1C(C)=Nc2ccc(Br)cc2C1c1ccccc1` (racemic), the concentration for half-maximal inhibition (IC50) at Trypanothione reductase [1] is 6800 nM; at Trypanothione reductase [5] it was 19000 nM; in assay [6] it was more than 100000 nM. In assay [3], this molecule registered a 50% effective concentration (EC50) of 40000 nM.

As to `COC(=O)CN1C(C)=Nc2ccc(C)cc2C1c1ccccc1` (racemic), the values for the IC50 on Trypanothione reductase [1] and against Trypanothione reductase [5] were 67000 nM and 38000 nM, respectively.

For the molecule `CC1=Nc2ccc(Cl)cc2C(c2ccc(C)cc2)N1CCCN(C)C` (racemic), the half-inhibitory concentration (IC50) on Trypanothione reductase [1] amounted to 230 nM. The inhibitory constant (Ki) was determined as 1460 nM at Trypanothione reductase [2] and 190 nM at Trypanothione reductase [4]. The values for the concentration giving a half-maximal response (EC50) (in assay [3]; in the assay with MRC5) were 730 nM and 1900 nM, respectively.
